Laboratory results: ChEMBL document CHEMBL4513216, “Probing the Open Global Health Chemical Diversity Library for Multistage-Active Starting Points for Next-Generation Antimalarials” (ACS Infect Dis, 2020)

Experiment: Toxicity liver stage against HepG2, at 10uM
Type: cell-based
Set-up: test concentration 10 uM, cell line HepG2-A16-CD81EGFP
Details: human, HepG2-A16-CD81EGFP cells; read-out: INHIBITION
Procedure, shortened: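 Uninfected HepG2-A16-CD81EGFP cells, 3 × 10^3 per well, 1536-well, plated on prespotted compound at 10 μM final, parasite-free screening media added to match infected plates; puromycin 10 μM positive, DMSO 0.5% negative; run in parallel with 48 h PbLuc assay at 37 °C, 5% CO2; viability by CellTiter-Glo luminescence, normalized to controls.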

| Structure (SMILES) | cytotoxicity at 10 µM [%] |
| --- | --- |
| CCOC(=O)c1cnn(-c2cc(Oc3ccccc3)ncn2)c1N | 2.93 |
| CC(=O)Cn1ncc(N2CCOCC2)cc1=O | 7.26 |
| CN(Cc1ccc(F)cc1)Cc1nc(-c2cnccn2)no1 | 1.27 |
| CCC(NC(=O)CN(C)Cc1ccc(C)o1)c1ccc(Br)cc1 (stereo unspecified) | 35.5 |
| COCc1cccc(NC(=O)NCCCN(C)S(C)(=O)=O)c1 | -0.561 |
| CN(C)c1cc(C(=O)NCC2(c3ccc(F)cc3)CC2)ccn1 | 8.59 |
| COc1ccc(O[C@H]2COCCN(C(=O)c3ccno3)C2)cc1 | -2.41 |
| O=C(NC[C@H]1OC[C@@H](NCc2ccccc2F)[C@@H]1O)c1ccc(F)cc1 | -1.26 |
| CC[C@H]1CN(S(C)(=O)=O)CC[C@H]1CC(=O)NCCSC | 3.45 |
| Cc1occc(=O)c1OCC(=O)N1CCN(c2ccccc2)CC1 | -2.88 |
| COC(=O)N1CCC(CNC(=O)C2CC2)CC1 | -2.82 |
| CN(CC(=O)NCC(F)(F)F)C(=O)c1ccc(=O)[nH]c1 | -4.39 |
| CCN1C(=O)CCC12CCCN(S(=O)(=O)c1cccc(C)c1)CC2 (stereo unspecified) | -4.54 |
| CC(C)N1[C@@H](C(=O)NCC2CC2)C[C@@H]2CN(Cc3ccco3)C[C@@H]21 | 3.41 |
| COc1cc(N2CCc3ncnc(-c4ccoc4)c3CC2)ncn1 | 14.9 |
| Cc1oncc1C(=O)N1CC[C@H]2CO[C@H](CN3CCCC3)[C@H]2C1 | 10.8 |
| COCCNC(=O)C1CN(C(N)=O)Cc2ccnn2C1 (stereo unspecified) | 0.0039 |
| O=C(CSC1CCc2ccccc2NC1=O)Nc1ccc(CCO)cc1 (stereo unspecified) | -3.77 |
| Cc1nn(C)cc1-c1cc(C(F)(F)F)nn1CCC#N | 3.65 |
| CN(CCn1cncc1-c1cnc(N2CCOCC2)nc1)C1CCCC1 | 7.25 |
| CCCn1cc(Cl)c(C(=O)N2C[C@@H](O)[C@H](Oc3ccccc3)C2)n1 | 5.31 |

| Structure (SMILES) | cytotoxicity at 10 µM [%] |
| --- | --- |
| CO[C@@H]1CCC[C@@H](N(C)C(=O)c2cn3cc(C)ccc3n2)[C@H]1O | 0.829 |
| Cc1c[nH]c(C2COCCN2C(=O)c2ccc(=O)[nH]n2)n1 (stereo unspecified) | -8.77 |
| Cc1ccccc1CC(=O)N(C)CC1(O)CCCN(c2ccccn2)C1 (stereo unspecified) | -18.3 |
| Cc1csc(C(=O)N2CCC3(CC(N(C)c4ccncn4)C3)C2)c1 (stereo unspecified) | -11.2 |
| CC(c1ccco1)N(C(=O)c1cccc(C#N)c1)C1CC1 (stereo unspecified) | 1.18 |
| NC(=O)c1cnc(NCC(=O)NCc2ccco2)c(Cl)c1 | 3.97 |
| CC(OCc1ccccc1)C(=O)NC1CCN(CC(N)=O)CC1 (stereo unspecified) | -3.45 |
| O=C(COCCOc1ccccc1)NC1CCN(c2ccccn2)CC1 | -4.56 |
| OC(CNCc1nnc2ccccn12)c1ccc2c(c1)OCO2 (stereo unspecified) | 5.79 |
| COc1ccc(OCCNC(=O)CN(C)Cc2nnc(C)n2C)cc1 | -10.3 |
| N#Cc1ccc(Cl)cc1NCC1CCOC1 (stereo unspecified) | 3.09 |
| O=c1[nH]c(C2CCOC2)nc2cc(F)c(F)cc12 (stereo unspecified) | 9.66 |
| CC(C)c1nn(C)c(N(C)C)c1CNCc1ccnc(N(C)C)c1 | 1.36 |
| CCOc1ccc(Cl)cc1CCNC(=O)c1ccc(=O)n(C)c1 | 3.31 |
| Cc1cc(C2CCCN(Cc3noc(Cc4ccccc4)n3)C2)n[nH]1 (stereo unspecified) | 3.65 |
| CCc1n[nH]c(C2CN(CC(=O)N(C)Cc3ccco3)CCO2)n1 (stereo unspecified) | 1.07 |
| CC1(C)CN(C(=O)c2occc2COc2cccc(C#N)c2)CCO1 | 8.18 |
| Cc1cccc(N2CCN(CCC(=O)NCc3nnc[nH]3)CC2)c1 | -6.26 |
| CCCS(=O)(=O)N1CCC(NCc2c(C)nn(C)c2OC)CC1 | 7.01 |
| CCc1nc(CCNC(=O)Nc2cc(C(N)=O)ccc2OC)cs1 | 1.43 |
| O=C(Cc1cccc(Cl)c1)Nc1cnccc1SCCCO | -7.04 |

| Structure (SMILES) | cytotoxicity at 10 µM [%] |
| --- | --- |
| COc1cc(F)ccc1N(C)Cc1ccccn1 | -1.84 |
| Cc1nnc(C(C)N(C)Cc2c(C)nn(-c3ccccc3)c2C)o1 (stereo unspecified) | -4.73 |
| O=C(C[S+]([O-])Cc1c(F)cccc1Cl)N1CCc2sccc2C1 (stereo unspecified) | -0.784 |
| COc1c(CNC(C)C(=O)NC2CCCC2)c(C(C)C)nn1C (stereo unspecified) | -1.08 |
| Cc1nc(C2CCCN2CCCn2c(=O)oc3ccccc32)no1 (stereo unspecified) | 6.91 |
| COc1ccc(CN(C)CC(=O)Nc2ccc3[nH]c(=O)[nH]c3c2)cc1F | 5.97 |
| CCc1ccc(NC(=O)C(C)N2CCN(Cc3ncc[nH]3)CC2)cc1 (stereo unspecified) | -7.83 |
| Cc1[nH]ncc1C(=O)NCC(CO)Cc1ccc(Cl)cc1 (stereo unspecified) | -0.0785 |
| Cc1ccc(C)n1-c1c(C(=O)NCC(C)N(C)C)cnn1C (stereo unspecified) | 15.9 |
| CCN(C(=O)CCc1ccc2[nH]ccc2c1)C1CC(=O)NC1=O (stereo unspecified) | -8.96 |
| c1csc(N2CCN(Cc3nnnn3C3CC3)CC2)n1 | 8.96 |
| CCN(C)CC1CCN(C(=O)Nc2ccc(-c3cc[nH]n3)cc2)C1 (stereo unspecified) | -6.25 |
| O=S(=O)(NCCc1c[nH]c2ccc(F)cc12)C1CCOCC1 | 4.13 |
| COc1ccc(OC)c(CNc2nnc(C(C)(C)C)o2)c1 | -6.1 |
| CC(Cn1cccn1)NCc1csc(-c2ccc3c(c2)OCO3)n1 (stereo unspecified) | -26 |
| c1ccc2c(N3CCCCC3Cn3cncn3)ncnc2c1 (stereo unspecified) | 4.16 |
| CC(C)(C)c1nnc(CN2CCN(S(C)(=O)=O)CC2)o1 | -4.32 |
| CCc1nc(C)sc1CN1CC[C@@](O)(C2CCOCC2)[C@H](C)C1 | 1.71 |
| CN(Cc1cc2n(n1)CCN(C(=O)c1cccnc1)C2)Cc1nccs1 | 1.2 |
| CCc1ccc(C(=O)N2CC[C@](C)(O)C(C)(C)C2)[nH]1 | 2.43 |
| CNc1nc(C(=O)N2CCCN(c3ccnc(C)c3)CC2)cs1 | 6.37 |

| Structure (SMILES) | cytotoxicity at 10 µM [%] |
| --- | --- |
| Cc1nc(C(C)Nc2ncnc3c2CCNCC3)c(C)s1 (stereo unspecified) | -6.64 |
| CCN1CCC2(CCC1=O)CN(C1CCOCC1)CCN2C (stereo unspecified) | -1.14 |
| CC(=O)c1c(C)nn(CC(=O)N2Cc3cnc(C(C)(C)C)nc3C2)c1C | -0.539 |
| CCNc1ncc(C(=O)NCc2csc(-c3cnccn3)n2)cn1 | 0.185 |
| CN(Cc1nccn1C)CC1CCOc2ccccc2C1 (stereo unspecified) | -2.77 |
| O=C(O)Cc1cccc(-n2ccnc2-c2ccc(F)c(Cl)c2)c1 | 2.17 |
| CN(C)c1ccc(CCNC(=O)C2CCC(=O)N(C3CCCC3)C2)cc1 (stereo unspecified) | 20.8 |
| CCN(CCn1cccn1)Cc1nc(-c2cccs2)oc1C | -0.179 |
| Cc1cc(F)ccc1CN1CCC(O)(CN2CCCCC2)C1 (stereo unspecified) | 14.8 |
| Cc1ccc([C@@H]2CN(S(=O)(=O)N(C)C)C[C@H]2N(C)C)cc1 | 2.47 |
| COc1ccc(C)cc1CN1CCOC(Cn2nc(C)nc2C)C1 (stereo unspecified) | -2.47 |
| Cc1cc(C(=O)NCc2ccnc(OCC(F)(F)F)c2)no1 | -7.98 |
| Cn1cc([C@@H]2CN(S(C)(=O)=O)C[C@H]2N)c2ccncc21 | 2.61 |
| Fc1ccc(F)c(CN2CCC(c3n[nH]c4ncccc34)CC2)c1 | -25.4 |
| Cc1ccc(N2C[C@H]3CCC[C@@H](CN(C)C)[C@H]3C2)nn1 | 8.82 |
| CN1C[C@@H]2CN(C(=O)NCc3cccc(F)c3)CCC[C@]2(C(=O)O)C1 | 1.14 |
| COCCN1C[C@@H](C)[C@@]2(COCCN(C(=O)c3cccc(C)n3)C2)C1 | 7.13 |
| O=C(c1ccccc1)N1CCOC2(CCN(Cc3cccs3)CC2)C1 | 0.64 |
